In ChEMBL document CHEMBL1156597, “Structure-activity relationship of kahalalide F synthetic analogues” (J Med Chem, 2008):

What was measured:
DU-145 = experiment: Cytotoxicity against human DU145 cells after 48 hrs by SRB assay; format: functional, cell-based; conditions: Homo sapiens, DU-145, 48 h; for CC50: read-out: LC50 (the source's name)
Summary of the method: (§1)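 Cells grown in RPMI 1640 with 10% FBS and penicillin/streptomycin at 37 °C and 5% CO₂, trypsinized, then seeded at 5 × 10³/well. After 18 h drug-free attachment, samples in DMSO/EtOH/PBS (0.5:0.5:99) were added for 48 h continuous exposure. Cells were fixed with cold TCA (1 h, 4 °C) and stained with SRB (10 min). Tris-solubilized stain read at 490 nm. Triplicate wells, mean ± SD; GI₅₀ derived.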

LNCaP = experiment: Cytotoxicity against human LNcaP cells after 48 hrs by SRB assay; format: functional; conditions: for CC50: read-out: LC50 (the source's name); summary of the method: as §1
[1] = Cytotoxicity against human IGROV cells after 48 hrs by SRB assay; format: functional; conditions: for CC50: read-out: LC50 (the source's name); summary of the method: as §1
[2] = Cytotoxicity against human IGROV-ET cells after 48 hrs by SRB assay; format: functional; conditions: for CC50: read-out: LC50 (the source's name); summary of the method: as §1
SK-BR-3 = experiment: Cytotoxicity against human SKBR3 cells after 48 hrs by SRB assay; format: functional; conditions: SK-BR-3, 48 h; for GI50: read-out: GI50; for CC50: read-out: LC50 (the source's name); summary of the method: as §1
SK-MEL-28 = experiment: Cytotoxicity against human SK-MEL-28 cells after 48 hrs by SRB assay; format: functional, cell-based; conditions: Homo sapiens, SK-MEL-28, 48 h; for CC50: read-out: LC50 (the source's name); summary of the method: as §1
A549 = experiment: Cytotoxicity against human A549 cells after 48 hrs by SRB assay; format: functional, cell-based; conditions: Homo sapiens, A549, 48 h; summary of the method: as §1
K562 = experiment: Cytotoxicity against human K562 cells after 48 hrs by SRB assay; format: functional; conditions: K562, 48 h; for CC50: read-out: LC50 (the source's name); summary of the method: as §1
PANC-1 = experiment: Cytotoxicity against human PANC1 cells after 48 hrs by SRB assay; format: functional; conditions: PANC-1, 48 h; for CC50: read-out: LC50 (the source's name); summary of the method: as §1
HT-29 = experiment: Cytotoxicity against human HT29 cells after 48 hrs by SRB assay; format: functional, cell-based; conditions: Homo sapiens, HT-29, 48 h; for CC50: read-out: LC50 (the source's name); summary of the method: as §1
LoVo [3] = experiment: Cytotoxicity against human LoVo cells after 48 hrs by SRB assay; format: functional; conditions: for CC50: read-out: LC50 (the source's name)
LoVo [4] = experiment: Cytotoxicity against human doxorubicin resistant LoVo cells after 48 hrs by SRB assay; format: functional; conditions: for CC50: read-out: LC50 (the source's name); summary of the method: as §1
HeLa = experiment: Cytotoxicity against human HeLa cells after 48 hrs by SRB assay; format: functional; conditions: for CC50: read-out: LC50 (the source's name); summary of the method: as §1
[5] = Cytotoxicity against human HeLa-APL cells after 48 hrs by SRB assay; format: functional; summary of the method: as §1

Row | SMILES | CC50 (DU-145) | CC50 (LNCaP) | CC50 [1] | CC50 [2] | CC50 (SK-BR-3) | GI50 (SK-MEL-28; read-out: GI50) | CC50 (SK-MEL-28) | LC50 (A549) | GI50 (A549; read-out: GI50) | GI50 (K562) | TGI (K562) | CC50 (K562) | GI50 (PANC-1) | TGI (PANC-1) | CC50 (PANC-1) | GI50 (HT-29) | TGI (HT-29) | CC50 (HT-29) | GI50 (LoVo [3]) | TGI (LoVo [3]) | also measured
1 | C/C=C1\NC(=O)[C@H](Cc2ccccc2)NC(=O)[C@@H](C(C)C)NC(=O)[C@@H]([C@H](C)CC)NC(=O)[C@H](NC(=O)[C@H](NC(=O)[C@H](CCCN)NC(=O)[C@H]2CCCN2C(=O)[C@H](NC(=O)[C@H](CCCN)NC(=O)[C@@H](NC(=O)[C@H](NC(=O)CCCC(C)C)C(C)C)[C@@H](C)O)C(C)C)[C@H](C)CC)[C@H](C)OC(=O)[C@H](C(C)C)NC1=O | 1440 nM | 1390 nM | 758 nM | 638 nM | 1050 nM | 1520 nM | 1290 nM | 1810 nM | 2920 nM | 218 nM | 950 nM | 1910 nM | 1730 nM | 2080 nM | 2290 nM | 4610 nM | 4910 nM | 2350 nM | 3610 nM | 4540 nM | TGI (DU-145): 1330 nM; GI50 (DU-145; read-out: GI50): 1230 nM; GI50 (LNCaP): 1760 nM; TGI (LNCaP): 2730 nM; TGI [2]: 1340 nM; GI50 ([2]; read-out: GI50): 1350 nM; TGI (SK-BR-3): 5240 nM; GI50 (SK-BR-3): 4460 nM; TGI (SK-MEL-28): 1410 nM; TGI (A549): 3670 nM; CC50 (LoVo [3]): 3900 nM; GI50 (LoVo [4]): 7590 nM; TGI (LoVo [4]): 7660 nM; CC50 (LoVo [4]): 3710 nM; GI50 (HeLa): 1280 nM; TGI (HeLa): 1070 nM; CC50 (HeLa): 898 nM; GI50 [5]: 1110 nM; LC50 (concentration giving 50% net cell kill) [5]: 1270 nM; TGI [5]: 1190 nM
2 | C/C=C1\NC(=O)[C@H](Cc2ccccc2)NC(=O)[C@@H](C(C)C)NC(=O)[C@@H]([C@H](C)CC)NC(=O)[C@H](NC(=O)[C@H](NC(=O)[C@H](CCCN)NC(=O)[C@H]2CCCN2C(=O)[C@H](NC(=O)[C@@H](NC(=O)[C@@H]2CCCN2C(=O)[C@H](NC(=O)CCCC(C)C)C(C)C)C(C)C)C(C)C)[C@H](C)CC)[C@H](C)OC(=O)[C@H](C(C)C)NC1=O | 1430 nM | 982 nM | 585 nM | 920 nM | 302 nM | 2440 nM | 1670 nM | 4690 nM | 1610 nM | 1480 nM | 1690 nM | 1920 nM | 5140 nM | 4520 nM | 2280 nM | 4630 nM | 4480 nM | 4310 nM | 4660 nM | 4050 nM | GI50 [1]: 280 nM; GI50 ([1]; read-out: GI50): 4520 nM; TGI (SK-MEL-28): 2330 nM; TGI (A549): 1530 nM; CC50 (LoVo [3]): 3380 nM; GI50 (LoVo [4]): 2860 nM; TGI (LoVo [4]): 2330 nM; CC50 (LoVo [4]): 396 nM; CC50 (HeLa): 967 nM; LC50 (concentration giving 50% net cell kill) [5]: 934 nM
3 | C/C=C1\NC(=O)[C@H](Cc2ccccc2)NC(=O)[C@@H](C(C)C)NC(=O)[C@@H]([C@H](C)CC)NC(=O)[C@H](NC(=O)[C@H](NC(=O)[C@H](CCCN)NC(=O)[C@H]2CCCN2C(=O)[C@H](NC(=O)[C@@H](NC(=O)[C@@H](NC(=O)[C@H](NC(=O)CC[C@@H](C)[C@H]2CC[C@H]3[C@@H]4CC[C@@H]5C[C@H](OC(=O)C(F)(F)F)CC[C@]5(C)[C@H]4CC[C@]23C)C(C)C)[C@@H](C)OC(=O)C(F)(F)F)C(C)C)C(C)C)[C@H](C)CC)[C@H](C)OC(=O)[C@H](C(C)C)NC1=O | 663 nM | 838 nM | 317 nM | 2030 nM | 185 nM | 201 nM | 124 nM | 835 nM | 946 nM | 1070 nM | 857 nM | 1220 nM | 1660 nM | 1370 nM | 1370 nM | 463 nM | 479 nM | 921 nM | 285 nM | 337 nM | GI50 (DU-145): 683 nM; GI50 (DU-145; read-out: GI50): 698 nM; GI50 (LNCaP): 729 nM; TGI (LNCaP): 783 nM; GI50 [1]: 384 nM; GI50 ([1]; read-out: GI50): 405 nM; GI50 [2]: 700 nM; GI50 ([2]; read-out: GI50): 638 nM; TGI (SK-BR-3): 116 nM; GI50 (SK-BR-3): 78.4 nM; GI50 (SK-MEL-28): 158 nM; GI50 (A549): 890 nM; CC50 (LoVo [3]): 614 nM; GI50 (LoVo [4]): 336 nM; TGI (LoVo [4]): 381 nM; CC50 (LoVo [4]): 2110 nM; CC50 (HeLa): 789 nM; LC50 (concentration giving 50% net cell kill) [5]: 710 nM
